19 compounds from ChEMBL document CHEMBL1139795, “Capped diaminopropionamide-glycine dipeptides are inhibitors of CC chemokine receptor 2 (CCR2)” (Bioorg Med Chem Lett, 2007) can be followed below.

Mu-type opioid receptor (Homo sapiens), sequence (P35372 whole entry): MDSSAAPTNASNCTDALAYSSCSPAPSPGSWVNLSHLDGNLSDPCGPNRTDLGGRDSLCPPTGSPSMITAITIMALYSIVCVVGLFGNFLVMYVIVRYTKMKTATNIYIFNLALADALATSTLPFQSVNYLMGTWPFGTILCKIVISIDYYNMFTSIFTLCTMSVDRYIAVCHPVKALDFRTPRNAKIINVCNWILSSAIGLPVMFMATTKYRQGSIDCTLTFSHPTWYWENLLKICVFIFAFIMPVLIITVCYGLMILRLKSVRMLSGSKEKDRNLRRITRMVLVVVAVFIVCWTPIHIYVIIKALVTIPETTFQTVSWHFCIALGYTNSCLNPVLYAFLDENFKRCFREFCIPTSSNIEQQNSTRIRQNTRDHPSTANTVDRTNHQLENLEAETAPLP
Histamine H2 receptor (Homo sapiens), sequence (P25021 whole entry): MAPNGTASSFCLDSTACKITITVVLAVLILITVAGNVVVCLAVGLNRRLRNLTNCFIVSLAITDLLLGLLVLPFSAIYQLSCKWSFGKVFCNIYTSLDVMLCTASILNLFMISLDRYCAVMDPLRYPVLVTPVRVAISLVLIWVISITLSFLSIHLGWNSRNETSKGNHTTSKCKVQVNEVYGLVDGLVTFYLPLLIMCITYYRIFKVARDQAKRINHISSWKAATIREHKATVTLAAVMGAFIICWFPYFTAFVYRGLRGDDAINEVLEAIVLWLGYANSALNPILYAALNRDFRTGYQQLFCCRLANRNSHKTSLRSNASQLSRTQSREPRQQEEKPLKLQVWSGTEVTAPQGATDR

For the first data set, the target named is T1, C-C chemokine receptor type 2 (Homo sapiens, UniProt P41597). The experiment in a line: Displacement of [125]MCP1 from CCR2 in human PBMCs. The method in brief:
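Competition binding with 0.3 nM [125I]MCP-1 on human peripheral blood mononuclear cells at 23 °C. IC50 given as mean ± SD (n = 2) or mean ± SEM (n > 2). Single determinations are listed with n = 1.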
Target sequence in this assay (P41597 whole entry): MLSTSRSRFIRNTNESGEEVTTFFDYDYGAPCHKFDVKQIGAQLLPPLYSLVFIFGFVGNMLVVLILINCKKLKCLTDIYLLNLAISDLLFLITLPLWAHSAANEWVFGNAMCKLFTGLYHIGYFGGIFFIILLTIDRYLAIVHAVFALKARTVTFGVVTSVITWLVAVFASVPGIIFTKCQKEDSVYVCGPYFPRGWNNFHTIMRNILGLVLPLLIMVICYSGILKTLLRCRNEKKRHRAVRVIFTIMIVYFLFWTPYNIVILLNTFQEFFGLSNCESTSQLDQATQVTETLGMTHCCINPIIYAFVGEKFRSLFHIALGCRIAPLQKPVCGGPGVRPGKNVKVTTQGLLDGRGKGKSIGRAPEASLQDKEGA
As a reminder, the IC50 is the concentration needed to halve the response being measured. `Cc1ccc(CNC[C@H](NC(=O)CNC(=O)c2cccc(C(F)(F)F)c2)C(=O)NC(C)(C)C)c(C)c1` came in with an IC50 of 48 nM.

For `CCNc1ccc(C(F)(F)F)cc1C(=O)NCC(=O)N[C@@H](CNCc1ccc(C)cc1C)C(=O)NC(C)(C)C`, the half-inhibitory concentration (IC50) worked out at 13 nM.

With `CCNc1cc(C(=O)NCC(=O)N[C@@H](CNCc2ccc(C)cc2C)C(=O)NC(C)(C)C)cc(C(F)(F)F)c1`, the IC50 worked out at 19 nM.

`Cc1ccc(CNC[C@H](NC(=O)CNC(=O)c2cc(C(F)(F)F)ccc2N)C(=O)NC(C)(C)C)c(C)c1` gave a half-maximal inhibitory concentration (IC50) of 11 nM.

In turn, `Cc1ccc(CNC[C@H](NC(=O)CNC(=O)c2cc(N)cc(C(F)(F)F)c2)C(=O)NC(C)(C)C)c(C)c1` came in with a half-inhibitory concentration (IC50) of 23 nM.

As for `Cc1ccc(CNC[C@H](NC(=O)CNC(=O)c2cc(C(F)(F)F)ccc2NC(=O)NC(C)C)C(=O)NC(C)(C)C)c(C)c1`, the IC50 amounted to 15 nM.

The next data set addresses T1, C-C chemokine receptor type 2. The experiment in a line: Displacement of [125]MCP1 from CCR2 in human PBMCs at 10 uM. The method in brief:
(§1)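 Human PBMCs were incubated with 0.3 nM [125I]MCP-1 at 23 °C. Percent inhibition of binding was measured at one fixed inhibitor concentration, n = 1.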
Target sequence in this assay (P41597 whole entry, looked up): as the sequence (P41597 whole entry) above
For `Cc1ccc(CNC[C@H](C)NC(=O)CNC(=O)c2cccc(C(F)(F)F)c2)c(C)c1`, the Activity was 35%.

Regarding `CCNC(=O)[C@@H](NC(=O)CNC(=O)c1cccc(C(F)(F)F)c1)[C@H](C)NCc1ccc(C)cc1C`, the Activity is 2%.

In turn, `CCNC(=O)[C@H](CNCc1ccc(C)cc1C)NC(=O)CCC(=O)c1cccc(C(F)(F)F)c1` displayed an Activity of 7%.

For the compound `Cc1ccc(CNC[C@@H](NC(=O)CNC(=O)c2cccc(C(F)(F)F)c2)C(C)C)c(C)c1`, the Activity was 20%.

In turn, `Cc1ccc(CNC[C@@H](NC(=O)CNC(=O)c2cccc(C(F)(F)F)c2)C(=O)O)c(C)c1` displayed an Activity of 31%.

Compound `Cc1ccc(CNC[C@H](NC(=O)[C@@H](C)NC(=O)c2cccc(C(F)(F)F)c2)C(N)=O)c(C)c1` had an Activity of 40%.

With `Cc1ccc(CNC[C@H](NC(=O)[C@H](C)NC(=O)c2cccc(C(F)(F)F)c2)C(N)=O)c(C)c1`, the Activity came to 9%.

The next data set has the same target. The experiment in a line: Displacement of [125]MCP1 from CCR2 in human PBMCs at 1 uM. The method in brief:
as §1
Target sequence in this assay (P41597 whole entry, looked up): as the sequence (P41597 whole entry) above
In turn, `COC(=O)c1ccc(CNC[C@H](NC(=O)CNC(=O)c2cccc(C(F)(F)F)c2)C(=O)NC(C)(C)C)cc1` came in with an Activity of 20%.

In the case of `Cc1ccc(CNC[C@H](NC(=O)CNC(=O)c2cc(NC(=O)C3CCCCC3)cc(C(F)(F)F)c2)C(=O)NC(C)(C)C)c(C)c1`, the Activity stood at 25%.

Regarding `Cc1ccc(CN(C)C[C@H](NC(=O)CNC(=O)c2cccc(C(F)(F)F)c2)C(=O)NC(C)(C)C)c(C)c1`, the Activity was determined as 12%.

Take `COc1ccc(CNC[C@H](NC(=O)CNC(=O)c2cccc(C(F)(F)F)c2)C(=O)NC(C)(C)C)c(OC)c1`: the Activity amounted to 37%.

Consider `CC(C)(C)NC(=O)[C@H](CNCc1ccc(-c2ccccc2)cc1)NC(=O)CNC(=O)c1cccc(C(F)(F)F)c1`, for which the Activity amounted to 30%.

For `Cc1ccc(CNC[C@H](NC(=O)CNC(=O)c2cccc(C(F)(F)F)c2)C(=O)NC(C)(C)C)cc1F`, the Activity came out at 27%.

For a further data set the target is unchanged. The experiment in a line: Antagonist activity at CCR2 in THP1 cells assessed as inhibition of MCP1-induced Ca2+ flux. Format: functional, cell-based, THP-1.
Target sequence in this assay (P41597 whole entry): as above
Regarding `Cc1ccc(CNC[C@H](NC(=O)CNC(=O)c2cccc(C(F)(F)F)c2)C(=O)NC(C)(C)C)c(C)c1`, the IC50 is 52 nM.

Regarding `CCNc1ccc(C(F)(F)F)cc1C(=O)NCC(=O)N[C@@H](CNCc1ccc(C)cc1C)C(=O)NC(C)(C)C`, the IC50 is 84 nM.

For `CCNc1cc(C(=O)NCC(=O)N[C@@H](CNCc2ccc(C)cc2C)C(=O)NC(C)(C)C)cc(C(F)(F)F)c1`, the IC50 amounted to 58 nM.

For `Cc1ccc(CNC[C@H](NC(=O)CNC(=O)c2cc(C(F)(F)F)ccc2N)C(=O)NC(C)(C)C)c(C)c1`, the 50% inhibitory concentration (IC50) came to 8 nM.

Take `Cc1ccc(CNC[C@H](NC(=O)CNC(=O)c2cc(N)cc(C(F)(F)F)c2)C(=O)NC(C)(C)C)c(C)c1`: the half-maximal inhibitory concentration (IC50) was determined as 52 nM.

For the compound `Cc1ccc(CNC[C@H](NC(=O)CNC(=O)c2cc(C(F)(F)F)ccc2NC(=O)NC(C)C)C(=O)NC(C)(C)C)c(C)c1`, the half-inhibitory concentration (IC50) came out at 58 nM.

Another data set deals with T2, C-C chemokine receptor type 3 (Homo sapiens, UniProt P51677).
T2 sequence (P51677 whole entry): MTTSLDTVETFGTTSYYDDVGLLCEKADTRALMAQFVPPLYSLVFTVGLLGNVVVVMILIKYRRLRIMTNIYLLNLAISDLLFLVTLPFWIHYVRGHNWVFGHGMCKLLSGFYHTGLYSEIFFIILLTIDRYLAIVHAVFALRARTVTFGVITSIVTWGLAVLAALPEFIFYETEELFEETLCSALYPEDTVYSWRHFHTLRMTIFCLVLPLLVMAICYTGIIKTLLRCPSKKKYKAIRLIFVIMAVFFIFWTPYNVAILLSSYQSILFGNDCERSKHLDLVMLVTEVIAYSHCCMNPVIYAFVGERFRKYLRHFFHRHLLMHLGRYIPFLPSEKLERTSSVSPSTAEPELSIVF
As to the kind of experiment: Displacement of [125I]eotaxin from human CCR3 expressed in CHO cells. Format: cell-based. The method in brief:
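Binding of 0.15 nM [125I]eotaxin to CHO cells expressing human CCR3. Data are a single determination, mean ± SD (n = 2), or mean ± SEM (n indicated). ">" means less than 50% response at the stated concentration.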
Take `Cc1ccc(CNC[C@H](NC(=O)CNC(=O)c2cccc(C(F)(F)F)c2)C(=O)NC(C)(C)C)c(C)c1`: the concentration for half-maximal inhibition (IC50) was > 10000 nM.

For `CCNc1ccc(C(F)(F)F)cc1C(=O)NCC(=O)N[C@@H](CNCc1ccc(C)cc1C)C(=O)NC(C)(C)C`, the IC50 was > 10000 nM.

For `CCNc1cc(C(=O)NCC(=O)N[C@@H](CNCc2ccc(C)cc2C)C(=O)NC(C)(C)C)cc(C(F)(F)F)c1`, the concentration for half-maximal inhibition (IC50) is > 10000 nM.

Compound `Cc1ccc(CNC[C@H](NC(=O)CNC(=O)c2cc(C(F)(F)F)ccc2N)C(=O)NC(C)(C)C)c(C)c1` returned a concentration for half-maximal inhibition (IC50) of 750 nM.

As to `Cc1ccc(CNC[C@H](NC(=O)CNC(=O)c2cc(N)cc(C(F)(F)F)c2)C(=O)NC(C)(C)C)c(C)c1`, the IC50 is > 10000 nM.

`Cc1ccc(CNC[C@H](NC(=O)CNC(=O)c2cc(C(F)(F)F)ccc2NC(=O)NC(C)C)C(=O)NC(C)(C)C)c(C)c1` had an IC50 of 10000 nM.

A further data set concerns the target T3, C-C chemokine receptor type 1 (Homo sapiens) (UniProt P32246).
T3 sequence (whole entry): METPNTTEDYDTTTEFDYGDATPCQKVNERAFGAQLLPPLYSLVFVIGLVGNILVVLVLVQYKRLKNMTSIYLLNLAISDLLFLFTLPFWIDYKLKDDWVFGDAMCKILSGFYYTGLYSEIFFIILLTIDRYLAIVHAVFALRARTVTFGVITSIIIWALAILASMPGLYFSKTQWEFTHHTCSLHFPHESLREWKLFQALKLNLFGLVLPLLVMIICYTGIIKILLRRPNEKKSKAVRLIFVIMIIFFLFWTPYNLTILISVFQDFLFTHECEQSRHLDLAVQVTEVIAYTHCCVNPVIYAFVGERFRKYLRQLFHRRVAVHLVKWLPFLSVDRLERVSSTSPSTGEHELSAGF
The experiment in a line: Inhibition of CCR1 at 10 uM.
Usually inhibition stands for the drop in the measured response relative to a control, in per cent. For `COC(=O)c1ccc(CNC[C@H](NC(=O)CNC(=O)c2cccc(C(F)(F)F)c2)C(=O)NC(C)(C)C)cc1`, the inhibition was < 30%.

`Cc1ccc(CNC[C@H](C)NC(=O)CNC(=O)c2cccc(C(F)(F)F)c2)c(C)c1`: the inhibition was < 30%.

Take `Cc1ccc(CNC[C@H](NC(=O)CNC(=O)c2cc(NC(=O)C3CCCCC3)cc(C(F)(F)F)c2)C(=O)NC(C)(C)C)c(C)c1`: the inhibition is < 30%.

On to `CCNC(=O)[C@@H](NC(=O)CNC(=O)c1cccc(C(F)(F)F)c1)[C@H](C)NCc1ccc(C)cc1C`, for which the inhibition was < 30%.

As to `Cc1ccc(CNC[C@H](NC(=O)CNC(=O)c2cccc(C(F)(F)F)c2)C(=O)NC(C)(C)C)c(C)c1`, the inhibition was < 30%.

With `Cc1ccc(CN(C)C[C@H](NC(=O)CNC(=O)c2cccc(C(F)(F)F)c2)C(=O)NC(C)(C)C)c(C)c1`, the inhibition was < 30%.

Take `CCNC(=O)[C@H](CNCc1ccc(C)cc1C)NC(=O)CCC(=O)c1cccc(C(F)(F)F)c1`: the inhibition is < 30%.

`COc1ccc(CNC[C@H](NC(=O)CNC(=O)c2cccc(C(F)(F)F)c2)C(=O)NC(C)(C)C)c(OC)c1`: the inhibition was < 30%.

Consider `CCNc1ccc(C(F)(F)F)cc1C(=O)NCC(=O)N[C@@H](CNCc1ccc(C)cc1C)C(=O)NC(C)(C)C`, for which the inhibition was < 30%.

Take `CCNc1cc(C(=O)NCC(=O)N[C@@H](CNCc2ccc(C)cc2C)C(=O)NC(C)(C)C)cc(C(F)(F)F)c1`: the inhibition is < 30%.

On to `Cc1ccc(CNC[C@H](NC(=O)CNC(=O)c2cc(C(F)(F)F)ccc2N)C(=O)NC(C)(C)C)c(C)c1`, for which the inhibition is < 30%.

For `Cc1ccc(CNC[C@@H](NC(=O)CNC(=O)c2cccc(C(F)(F)F)c2)C(C)C)c(C)c1`, the inhibition is < 30%.

Turning to `Cc1ccc(CNC[C@@H](NC(=O)CNC(=O)c2cccc(C(F)(F)F)c2)C(=O)O)c(C)c1`, the inhibition was < 30%.

On to `CC(C)(C)NC(=O)[C@H](CNCc1ccc(-c2ccccc2)cc1)NC(=O)CNC(=O)c1cccc(C(F)(F)F)c1`, for which the inhibition was < 30%.

`Cc1ccc(CNC[C@H](NC(=O)CNC(=O)c2cc(N)cc(C(F)(F)F)c2)C(=O)NC(C)(C)C)c(C)c1`: the inhibition was < 30%.

On to `Cc1ccc(CNC[C@H](NC(=O)[C@@H](C)NC(=O)c2cccc(C(F)(F)F)c2)C(N)=O)c(C)c1`, for which the inhibition was < 30%.

As to `Cc1ccc(CNC[C@H](NC(=O)[C@H](C)NC(=O)c2cccc(C(F)(F)F)c2)C(N)=O)c(C)c1`, the inhibition was < 30%.

Consider `Cc1ccc(CNC[C@H](NC(=O)CNC(=O)c2cccc(C(F)(F)F)c2)C(=O)NC(C)(C)C)cc1F`, for which the inhibition is < 30%.

Consider `Cc1ccc(CNC[C@H](NC(=O)CNC(=O)c2cc(C(F)(F)F)ccc2NC(=O)NC(C)C)C(=O)NC(C)(C)C)c(C)c1`, for which the inhibition is < 30%.

Another data set has as its target Histamine H2 receptor (Homo sapiens) (UniProt P25021). The experiment in a line: Inhibition of histamine H2 receptor at 10 uM.
Take `Cc1ccc(CNC[C@H](NC(=O)CNC(=O)c2cc(C(F)(F)F)ccc2N)C(=O)NC(C)(C)C)c(C)c1`: the inhibition was > 70%.

In the next data set the target is Sigma non-opioid intracellular receptor 1 (Homo sapiens) (UniProt Q99720). The experiment in a line: Inhibition of sigma 1 receptor at 10 uM.
Sigma non-opioid intracellular receptor 1 (Homo sapiens), sequence (Q99720 whole entry): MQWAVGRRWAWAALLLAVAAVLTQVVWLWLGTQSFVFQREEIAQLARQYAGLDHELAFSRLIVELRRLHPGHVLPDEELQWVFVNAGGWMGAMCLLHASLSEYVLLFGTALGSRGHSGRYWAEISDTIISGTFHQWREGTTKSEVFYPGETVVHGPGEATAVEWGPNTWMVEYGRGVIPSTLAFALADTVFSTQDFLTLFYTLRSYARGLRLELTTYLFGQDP
`Cc1ccc(CNC[C@H](NC(=O)CNC(=O)c2cc(C(F)(F)F)ccc2N)C(=O)NC(C)(C)C)c(C)c1`: the inhibition is > 70%.

In the next data set the target is C-C chemokine receptor type 5 (Homo sapiens) (UniProt P51681). The experiment in a line: Inhibition of CCR5 receptor at 10 uM.
C-C chemokine receptor type 5 (Homo sapiens), sequence (P51681 whole entry, looked up): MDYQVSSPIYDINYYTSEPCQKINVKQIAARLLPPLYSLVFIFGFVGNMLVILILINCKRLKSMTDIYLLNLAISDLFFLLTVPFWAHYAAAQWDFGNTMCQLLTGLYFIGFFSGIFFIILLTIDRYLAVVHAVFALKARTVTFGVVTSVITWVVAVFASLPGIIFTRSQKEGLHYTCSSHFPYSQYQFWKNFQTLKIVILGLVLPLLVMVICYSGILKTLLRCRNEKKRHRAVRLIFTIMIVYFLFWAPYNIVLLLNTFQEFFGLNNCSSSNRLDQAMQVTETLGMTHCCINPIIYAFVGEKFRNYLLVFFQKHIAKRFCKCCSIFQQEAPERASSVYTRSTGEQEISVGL
Turning to `Cc1ccc(CNC[C@H](NC(=O)CNC(=O)c2cc(C(F)(F)F)ccc2N)C(=O)NC(C)(C)C)c(C)c1`, the inhibition is > 70%.

A further data set has as its target Mu-type opioid receptor (Homo sapiens) (UniProt P35372). The experiment in a line: Inhibition of opiate mu receptor at 10 uM.
Take `Cc1ccc(CNC[C@H](NC(=O)CNC(=O)c2cc(C(F)(F)F)ccc2N)C(=O)NC(C)(C)C)c(C)c1`: the inhibition was > 70%.

A further data set is filed under the species Homo sapiens. The experiment in a line: Inhibition of sodium channel at 10 uM.
As to `Cc1ccc(CNC[C@H](NC(=O)CNC(=O)c2cc(C(F)(F)F)ccc2N)C(=O)NC(C)(C)C)c(C)c1`, the inhibition is > 70%.

In a further data set the target is L-type calcium channel (Homo sapiens, UniProt O60840+Q01668+Q13698+Q13936). The experiment in a line: Inhibition of L-type calcium channel at 10 uM.
For the compound `Cc1ccc(CNC[C@H](NC(=O)CNC(=O)c2cc(C(F)(F)F)ccc2N)C(=O)NC(C)(C)C)c(C)c1`, the inhibition at 10 µM was > 70%.
